From ChEMBL document CHEMBL2177069, “Novel peptidomimetic compounds containing redox active chalcogens and quinones as potential anticancer agents” (Eur J Med Chem, 2012)
Activity calls are given as the source filed them. The calls are words filed in the database; no cut-off is given here.

Columns and labels:
PtK2 [1] = test: Induction of oxidative stress in potoroo PtK2 cells assessed as change in microtubular network after 24 hrs by immunofluorescence microscopic analysis; format: functional, cell-based; settings: Potorous tridactylus
In short: (§1)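 PtK2 cells were grown on coverslips and treated once semi-confluent, for 24 h. Cells were fixed with 3.7% paraformaldehyde followed by 0.1% Triton X-100, or with cold methanol/acetone 50:50. Primary and secondary antibodies were applied for 45 min each: anti-GRP94 for ER, anti-α-tubulin. Actin was stained with phalloidin and nuclei with DAPI. Imaging was by fluorescence microscopy with a CCD camera.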

Saccharomyces cerevisiae [2] = test: Growth inhibition of PST2-deficient Saccharomyces cerevisiae YDR032C mutant at 20 ug/disc 24 to 48 hrs by agar diffusion assay; format: functional; settings: read-out: DIZ
In short: (§2)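 S. cerevisiae deletion mutants or wild type grown on YPD, seeded into liquid agar medium at an optical density of 0.1. 6 mm paper discs soaked with methanolic compound solution were placed on the plates and incubated at 30 °C. Growth was checked after 1 and 2 days, and the inhibition zone diameter was recorded in mm.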

Saccharomyces cerevisiae [3] = test: Growth inhibition of wild type Saccharomyces cerevisiae BY4741 at 20 ug/disc after 24 to 48 hrs by agar diffusion assay; format: functional; settings: read-out: DIZ; in short: as §2
PtK2 [4] = test: Induction of oxidative stress in potoroo PtK2 cells assessed as reduction in cell adhesion after 24 hrs by immunofluorescence microscopic analysis; format: functional, cell-based; settings: Potorous tridactylus; in short: as §1
CCRF-CEM = test: Cytotoxicity against human CCRF-CEM cells; format: functional
BT-549 = test: Cytotoxicity against human BT549 cells; format: functional
RXF 393 = test: Cytotoxicity against human RXF393 cells; format: functional
TK-10 = test: Cytotoxicity against human TK10 cells; format: functional
Saccharomyces cerevisiae [5] = test: Growth inhibition of SOD2-deficient Saccharomyces cerevisiae YHR008C mutant at 20 ug/disc 24 to 48 hrs by agar diffusion assay; format: functional; settings: read-out: DIZ; in short: as §2
MDA-MB-231 = test: Cytotoxicity against human MDA-MB-231 cells; format: functional
NCI-H522 = test: Cytotoxicity against human NCI-H522 cells; format: functional
UACC-257 = test: Cytotoxicity against human UACC257 cells; format: functional
CAKI-1 = test: Cytotoxicity against human Caki1 cells; format: functional
[6] = Cytotoxicity against human PHF cells after 24 hrs by MTT assay; format: cell-based
In short: (§3)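 MTT assay. Cells were seeded at 50,000 cells/mL in medium with 10% fetal calf serum and grown for two days at 37 °C, 10% CO2. Serial dilutions of compound were then added for 24 h. MTT was added (final 0.5 mg/mL) for 2 h, and the formazan was pelleted, washed, dissolved in isopropanol with 0.4% HCl and read at 590 nm. IC50 is the concentration giving 50% of untreated-control absorbance, taken from dose-response curves; mean of two parallel experiments.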

ACHN = test: Cytotoxicity against human ACHN cells; format: functional
HUVEC = test: Cytotoxicity against human HUVEC cells after 24 hrs by MTT assay; format: cell-based; in short: as §3
Saccharomyces cerevisiae [7] = test: Growth inhibition of UFD2-deficient Saccharomyces cerevisiae YDL190C mutant at 20 ug/disc after 24 to 48 hrs by agar diffusion assay; format: functional; settings: read-out: DIZ; in short: as §2
HCT-15 = test: Cytotoxicity against human HCT15 cells; format: functional
PtK2 [8] = test: Induction of oxidative stress in potoroo PtK2 cells assessed as change in cell morphology after 24 hrs by immunofluorescence microscopic analysis; format: functional, cell-based; settings: Potorous tridactylus; in short: as §1
NCI-H460 = test: Cytotoxicity against human NCI-H460 cells; format: functional
SNB-19 = test: Cytotoxicity against human SNB19 cells; format: functional
MCF7 = test: Cytotoxicity against human MCF7 cells after 24 hrs by MTT assay; format: functional, cell-based; settings: MCF7, 24 h; in short: as §3
NCI-H226 = test: Cytotoxicity against human NCI-H226 cells; format: functional
MDA-MB-435 = test: Cytotoxicity against human MDA-MB-435 cells; format: functional
K562 = test: Cytotoxicity against human K562 cells; format: functional
PtK2 [9] = test: Induction of oxidative stress in potoroo PtK2 cells assessed as reduction in actin stress fibres after 24 hrs by immunofluorescence microscopic analysis; format: functional, cell-based; settings: Potorous tridactylus; in short: as §1
HOP-62 = test: Cytotoxicity against human HOP62 cells; format: functional
SK-MEL-28 = test: Cytotoxicity against human SK-MEL-28 cells; format: functional
EKVX = test: Cytotoxicity against human EKVX cells; format: functional
U-251 = test: Cytotoxicity against human U251 cells; format: functional
HCT-116 = test: Cytotoxicity against human HCT116 cells; format: functional
UO-31 = test: Cytotoxicity against human UO31 cells; format: functional
NCI-H23 = test: Cytotoxicity against human NCI-H23 cells; format: functional
A-431 = test: Cytotoxicity against human A431 cells after 24 hrs by MTT assay; format: functional, cell-based; settings: A-431, 24 h; in short: as §3
KM12 = test: Cytotoxicity against human KM12 cells; format: functional
Hs-578T = test: Cytotoxicity against human Hs578T cells; format: functional
M14 = test: Cytotoxicity against human M14 cells; format: functional
NCI-H322M = test: Cytotoxicity against human NCI-H322M cells; format: functional
HOP-92 = test: Cytotoxicity against human HOP92 cells; format: functional

Question: What does the source list for `CC1=C([Se]CC(OC(=O)[C@@H](CO)NC(=O)OC(C)(C)C)C(=O)NC(C)(C)C)C(=O)c2ccccc2C1=O` (stereo partly specified)?
Answer: Activity (PtK2 [1]): inactive; zone of inhibition at 20 µg/disc (Saccharomyces cerevisiae [2]): 11 mm; zone of inhibition at 20 µg/disc (Saccharomyces cerevisiae [3]): 0 mm; Activity (PtK2 [4]): Active; GI50 (CCRF-CEM): 0.525 µM; LC50 (CCRF-CEM): > 100 µM; TGI (CCRF-CEM; read-out: pTGI): > 100 µM; GI50 (BT-549): 1.58 µM; LC50 (BT-549): 5.37 µM; TGI (BT-549; read-out: pTGI (converted)): 2.95 µM; GI50 (RXF 393): 1.86 µM; LC50 (RXF 393): 5.75 µM; TGI (RXF 393; read-out: pTGI (converted)): 3.31 µM; GI50 (TK-10): 2 µM; LC50 (TK-10): 6.03 µM; TGI (TK-10; read-out: pTGI (converted)): 3.47 µM; zone of inhibition at 20 µg/disc (Saccharomyces cerevisiae [5]): 19 mm; GI50 (MDA-MB-231): 1.62 µM; LC50 (MDA-MB-231): 6.03 µM; TGI (MDA-MB-231; read-out: pTGI (converted)): 3.16 µM; GI50 (NCI-H522): 1.58 µM; LC50 (NCI-H522): 6.17 µM; TGI (NCI-H522; read-out: pTGI (converted)): 3.16 µM; GI50 (UACC-257): 1.74 µM; LC50 (UACC-257): 6.03 µM; TGI (UACC-257; read-out: pTGI (converted)): 3.24 µM; GI50 (CAKI-1): 1.74 µM; LC50 (CAKI-1): 6.61 µM; TGI (CAKI-1; read-out: pTGI (converted)): 3.39 µM; IC50 [6]: 7 µM; GI50 (ACHN): 1.58 µM; LC50 (ACHN): 5.75 µM; TGI (ACHN; read-out: pTGI (converted)): 3.02 µM; IC50 (HUVEC): 3 µM; zone of inhibition at 20 µg/disc (Saccharomyces cerevisiae [7]): 13 mm; GI50 (HCT-15): 2 µM; LC50 (HCT-15): 7.94 µM; TGI (HCT-15; read-out: pTGI (converted)): 3.98 µM; Activity (PtK2 [8]): Active; GI50 (NCI-H460): 0.457 µM; LC50 (NCI-H460): 7.41 µM; TGI (NCI-H460; read-out: pTGI (converted)): 1.78 µM; GI50 (SNB-19): 0.661 µM; LC50 (SNB-19): 4.9 µM; TGI (SNB-19; read-out: pTGI (converted)): 2 µM; IC50 (MCF7): 3 µM; GI50 (NCI-H226): 1.95 µM; CC50 (NCI-H226; read-out: pLC50 (the source's name) (converted)): 9.12 µM; TGI (NCI-H226; read-out: pTGI (converted)): 4.17 µM; GI50 (MDA-MB-435): 2 µM; LC50 (MDA-MB-435): 8.32 µM; TGI (MDA-MB-435; read-out: pTGI (converted)): 4.07 µM; GI50 (K562): 1.35 µM; LC50 (K562): > 100 µM; Activity (PtK2 [9]): Active; GI50 (HOP-62): 0.525 µM; LC50 (HOP-62): 4.37 µM; TGI (HOP-62; read-out: pTGI (converted)): 1.86 µM; GI50 (SK-MEL-28): 2.04 µM; LC50 (SK-MEL-28): 6.17 µM; TGI (SK-MEL-28; read-out: pTGI (converted)): 3.55 µM; GI50 (EKVX): 1.78 µM; LC50 (EKVX): 7.76 µM; TGI (EKVX; read-out: pTGI (converted)): 3.72 µM; GI50 (U-251): 0.977 µM; LC50 (U-251): 6.61 µM; TGI (U-251; read-out: pTGI (converted)): 2.57 µM; GI50 (HCT-116): 1.45 µM; LC50 (HCT-116): 5.37 µM; TGI (HCT-116; read-out: pTGI (converted)): 2.82 µM; GI50 (UO-31): 1.45 µM; LC50 (UO-31): 6.03 µM; TGI (UO-31; read-out: pTGI (converted)): 2.95 µM; GI50 (NCI-H23): 1.48 µM; LC50 (NCI-H23): 6.92 µM; TGI (NCI-H23; read-out: pTGI (converted)): 3.24 µM; IC50 (A-431): 2 µM; GI50 (KM12): 1.51 µM; LC50 (KM12): 5.5 µM; TGI (KM12; read-out: pTGI (converted)): 2.88 µM; GI50 (Hs-578T): 2.82 µM; LC50 (Hs-578T): > 100 µM; GI50 (M14): 1.66 µM; LC50 (M14): 5.62 µM; TGI (M14; read-out: pTGI (converted)): 3.02 µM; GI50 (NCI-H322M): 0.447 µM; LC50 (NCI-H322M): 32.4 µM; TGI (NCI-H322M; read-out: pTGI (converted)): 3.72 µM; GI50 (HOP-92): 1.86 µM; LC50 (50% lethal concentration) (HOP-92): 6.31 µM; TGI (HOP-92; read-out: pTGI (converted)): 3.39 µM
